Measured values: ChEMBL document CHEMBL2086252, “Syntheses and evaluation of anticonvulsant activity of novel branched alkyl carbamates” (J Med Chem, 2012)
The source made the active and inactive calls. The rule behind the calls is not given here.

Key:
Rattus norvegicus [1] = assay: Anticonvulsant activity in ip dosed Sprague-Dawley albino rat assessed as protection against pilocarpine-induced status epilepticus after 0.5 hrs; format: functional
In short: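 Pilocarpine status epilepticus model in rats. Number and severity of convulsive seizures were observed behaviourally.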

Rattus norvegicus [2] = assay: Neurotoxicity in pilocarpine-induced status epilepticus Sprague-Dawley albino rat model assessed as minimal motor impairment at 300 mg/kg, ip after 2 hrs by rotarod test; format: toxicity, organism-based; design: dose 300 mg/kg, route intraperitoneal; conditions: in vivo
In short: (§1)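 Rat pilocarpine status epilepticus model: test carbamate given at 0 or 30 min after the first observed Racine stage 3 motor seizure, which marks SE onset. Neurotoxicity was scored within the same model.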

Rattus norvegicus [3] = assay: Neurotoxicity in pilocarpine-induced status epilepticus Sprague-Dawley albino rat model assessed as minimal motor impairment at 100 mg/kg, ip after 4 hrs by rotarod test; format: toxicity, organism-based; design: dose 100 mg/kg, route intraperitoneal; conditions: in vivo
Mus musculus [4] = assay: Neurotoxicity in albino CF1 mouse assessed as minimal motor impairment at 100 mg/kg, ip after 0.5 hrs by rotarod test; format: toxicity, organism-based; design: dose 100 mg/kg, route intraperitoneal; conditions: in vivo
In short: (§2)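 Mice dosed ip at 30, 100 or 300 mg/kg, then tested 0.5 h and 4 h after administration in the MES or scMet test. Protection was recorded as animals protected over animals tested. Neurotoxicity was recorded as motor impairment or sedation, as animals affected over animals tested.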

Rattus norvegicus [5] = assay: Neurotoxicity in pilocarpine-induced status epilepticus Sprague-Dawley albino rat model assessed as minimal motor impairment at 100 mg/kg, ip after 0.5 hrs by rotarod test; format: toxicity, organism-based; design: dose 100 mg/kg, route intraperitoneal; conditions: in vivo
Mus musculus [6] = assay: Anticonvulsant activity in albino CF1 mouse assessed as protection against subcutaneous metrazol-induced seizures at 30 mg/kg, ip after 0.5 hrs; format: functional, organism-based; design: dose 30 mg/kg; in short: as §2
Rattus norvegicus [7] = assay: Neurotoxicity in pilocarpine-induced status epilepticus Sprague-Dawley albino rat model assessed as minimal motor impairment at 300 mg/kg, ip after 4 hrs by rotarod test; format: toxicity, organism-based; design: dose 300 mg/kg, route intraperitoneal; conditions: in vivo; in short: as §1
Mus musculus [8] = assay: Anticonvulsant activity in albino CF1 mouse assessed as protection against maximal electroshock-induced seizures at 100 mg/kg, ip after 0.5 hrs; format: functional, organism-based; design: dose 100 mg/kg; in short: as §2
Rattus norvegicus [9] = assay: Neurotoxicity in pilocarpine-induced status epilepticus Sprague-Dawley albino rat model assessed as minimal motor impairment at 300 mg/kg, ip after 0.5 hrs by rotarod test; format: toxicity, organism-based; design: dose 300 mg/kg, route intraperitoneal; conditions: in vivo; in short: as §1
Mus musculus [10] = assay: Anticonvulsant activity in albino CF1 mouse assessed as protection against subcutaneous metrazol-induced seizures at 30 mg/kg, ip after 4 hrs; format: functional, organism-based; design: dose 30 mg/kg; in short: as §2
Rattus norvegicus [11] = assay: Neurotoxicity in pilocarpine-induced status epilepticus Sprague-Dawley albino rat model assessed as minimal motor impairment at 100 mg/kg, ip after 1 hr by rotarod test; format: toxicity, organism-based; design: dose 100 mg/kg, route intraperitoneal; conditions: in vivo
Rattus norvegicus [12] = assay: Neurotoxicity in pilocarpine-induced status epilepticus Sprague-Dawley albino rat model assessed as minimal motor impairment at 300 mg/kg, ip after 1 hr by rotarod test; format: toxicity, organism-based; design: dose 300 mg/kg, route intraperitoneal; conditions: in vivo; in short: as §1
Mus musculus [13] = assay: Neurotoxicity in albino CF1 mouse assessed as minimal motor impairment at 30 mg/kg, ip after 0.5 hrs by rotarod test; format: toxicity, organism-based; design: dose 30 mg/kg, route intraperitoneal; conditions: in vivo; in short: as §2
Rattus norvegicus [14] = assay: Neurotoxicity in pilocarpine-induced status epilepticus Sprague-Dawley albino rat model assessed as minimal motor impairment at 100 mg/kg, ip after 2 hrs by rotarod test; format: toxicity, organism-based; design: dose 100 mg/kg, route intraperitoneal; conditions: in vivo
Mus musculus [15] = assay: Anticonvulsant activity in albino CF1 mouse assessed as protection against maximal electroshock-induced seizures at 30 mg/kg, ip after 0.5 hrs; format: functional, organism-based; design: dose 30 mg/kg; in short: as §2
Mus musculus [16] = assay: Neurotoxicity in albino CF1 mouse assessed as minimal motor impairment at 300 mg/kg, ip after 0.5 hrs by rotarod test; format: toxicity, organism-based; design: dose 300 mg/kg, route intraperitoneal; conditions: in vivo; in short: as §2
Rattus norvegicus [17] = assay: Neurotoxicity in pilocarpine-induced status epilepticus Sprague-Dawley albino rat model assessed as minimal motor impairment at 100 mg/kg, ip after 0.25 hr by rotarod test; format: toxicity, organism-based; design: dose 100 mg/kg, route intraperitoneal; conditions: in vivo
Rattus norvegicus [18] = assay: Neurotoxicity in pilocarpine-induced status epilepticus Sprague-Dawley albino rat model assessed as minimal motor impairment at 300 mg/kg, ip after 0.25 hr by rotarod test; format: toxicity, organism-based; design: dose 300 mg/kg, route intraperitoneal; conditions: in vivo; in short: as §1
Mus musculus [19] = assay: Neurotoxicity in albino CF1 mouse assessed as minimal motor impairment at 300 mg/kg, ip after 4 hrs by rotarod test; format: toxicity, organism-based; design: dose 300 mg/kg, route intraperitoneal; conditions: in vivo; in short: as §2
Mus musculus [20] = assay: Anticonvulsant activity in albino CF1 mouse assessed as protection against maximal electroshock-induced seizures at 300 mg/kg, ip after 0.5 hrs; format: functional, organism-based; design: dose 300 mg/kg; in short: as §2
Rattus norvegicus [21] = assay: Neurotoxicity in pilocarpine-induced status epilepticus Sprague-Dawley albino rat model assessed as minimal motor impairment at 30 mg/kg, ip after 2 hrs by rotarod test; format: toxicity, organism-based; design: dose 30 mg/kg, route intraperitoneal; conditions: in vivo; in short: as §1
Rattus norvegicus [22] = assay: Anticonvulsant activity in Sprague-Dawley albino rat assessed as protection against maximal electroshock-induced seizures at 30 mg/kg, po after 1 hr; format: functional, organism-based; design: dose 30 mg/kg
In short: (§3)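 Rats dosed orally. Anti-MES protection was scored as animals protected over animals tested at each time after dosing. Neurotoxicity was scored as motor impairment or sedation, as animals affected over animals tested.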

Rattus norvegicus [23] = assay: Neurotoxicity in pilocarpine-induced status epilepticus Sprague-Dawley albino rat model assessed as minimal motor impairment at 30 mg/kg, ip after 1 hr by rotarod test; format: toxicity, organism-based; design: dose 30 mg/kg, route intraperitoneal; conditions: in vivo; in short: as §1
Rattus norvegicus [24] = assay: Anticonvulsant activity in Sprague-Dawley albino rat assessed as protection against maximal electroshock-induced seizures at 30 mg/kg, po after 2 hrs; format: functional, organism-based; design: dose 30 mg/kg; in short: as §3
Mus musculus [25] = assay: Anticonvulsant activity in albino CF1 mouse assessed as protection against subcutaneous metrazol-induced seizures at 300 mg/kg, ip after 0.5 hrs; format: functional, organism-based; design: dose 300 mg/kg; in short: as §2
Rattus norvegicus [26] = assay: Neurotoxicity in pilocarpine-induced status epilepticus Sprague-Dawley albino rat model assessed as minimal motor impairment at 30 mg/kg, ip after 0.25 hr by rotarod test; format: toxicity, organism-based; design: dose 30 mg/kg, route intraperitoneal; conditions: in vivo; in short: as §1
Rattus norvegicus [27] = assay: Neurotoxicity in pilocarpine-induced status epilepticus Sprague-Dawley albino rat model assessed as minimal motor impairment at 30 mg/kg, ip after 0.5 hrs by rotarod test; format: toxicity, organism-based; design: dose 30 mg/kg, route intraperitoneal; conditions: in vivo; in short: as §1
Rattus norvegicus [28] = assay: Anticonvulsant activity in Sprague-Dawley albino rat assessed as protection against maximal electroshock-induced seizures at 30 mg/kg, po after 4 hrs; format: functional, organism-based; design: dose 30 mg/kg; in short: as §3
Mus musculus [29] = assay: Anticonvulsant activity in albino CF1 mouse assessed as protection against subcutaneous metrazol-induced seizures at 100 mg/kg, ip after 0.5 hrs; format: functional, organism-based; design: dose 100 mg/kg; in short: as §2
Mus musculus [30] = assay: Anticonvulsant activity in albino CF1 mouse assessed as protection against maximal electroshock-induced seizures at 300 mg/kg, ip after 4 hrs; format: functional, organism-based; design: dose 300 mg/kg; in short: as §2
Mus musculus [31] = assay: Neurotoxicity in albino CF1 mouse assessed as minimal motor impairment at 30 mg/kg, ip after 4 hrs by rotarod test; format: toxicity, organism-based; design: dose 30 mg/kg, route intraperitoneal; conditions: in vivo; in short: as §2
Mus musculus [32] = assay: Anticonvulsant activity in albino CF1 mouse assessed as protection against subcutaneous metrazol-induced seizures at 300 mg/kg, ip after 4 hrs; format: functional, organism-based; design: dose 300 mg/kg; in short: as §2
Rattus norvegicus [33] = assay: Neurotoxicity in Sprague-Dawley albino rat assessed as minimal motor impairment at 30 mg/kg, po by rotarod test; format: toxicity, organism-based; design: dose 30 mg/kg, route oral; conditions: in vivo; in short: as §3
Mus musculus [34] = assay: Neurotoxicity in albino CF1 mouse assessed as minimal motor impairment at 100 mg/kg, ip after 4 hrs by rotarod test; format: toxicity, organism-based; design: dose 100 mg/kg, route intraperitoneal; conditions: in vivo; in short: as §2
Rattus norvegicus [35] = assay: Anticonvulsant activity in Sprague-Dawley albino rat assessed as protection against maximal electroshock-induced seizures at 30 mg/kg, po after 30 mins; format: functional, organism-based; design: dose 30 mg/kg; in short: as §3
Mus musculus [36] = assay: Anticonvulsant activity in albino CF1 mouse assessed as protection against subcutaneous metrazol-induced seizures at 100 mg/kg, ip after 4 hrs; format: functional, organism-based; design: dose 100 mg/kg; in short: as §2
Mus musculus [37] = assay: Anticonvulsant activity in albino CF1 mouse assessed as protection against maximal electroshock-induced seizures at 30 mg/kg, ip after 4 hrs; format: functional, organism-based; design: dose 30 mg/kg; in short: as §2
Rattus norvegicus [38] = assay: Neurotoxicity in pilocarpine-induced status epilepticus Sprague-Dawley albino rat model assessed as minimal motor impairment at 30 mg/kg, ip after 4 hrs by rotarod test; format: toxicity, organism-based; design: dose 30 mg/kg, route intraperitoneal; conditions: in vivo; in short: as §1
Rattus norvegicus [39] = assay: Anticonvulsant activity in Sprague-Dawley albino rat assessed as protection against maximal electroshock-induced seizures at 30 mg/kg, po after 15 mins; format: functional, organism-based; design: dose 30 mg/kg; in short: as §3
Mus musculus [40] = assay: Anticonvulsant activity in albino CF1 mouse assessed as protection against maximal electroshock-induced seizures at 100 mg/kg, ip after 4 hrs; format: functional, organism-based; design: dose 100 mg/kg; in short: as §2

SMILES | Activity (Rattus norvegicus [2]) | Activity (Rattus norvegicus [3]) | Activity (Mus musculus [4]) | Activity (Rattus norvegicus [5]) | Activity (Mus musculus [6]) | Activity (Rattus norvegicus [7]) | Activity (Mus musculus [8]) | Activity (Rattus norvegicus [9]) | Activity (Mus musculus [10]) | Activity (Rattus norvegicus [11]) | Activity (Rattus norvegicus [12]) | Activity (Mus musculus [13]) | Activity (Rattus norvegicus [14]) | Activity (Mus musculus [15]) | Activity (Mus musculus [16]) | Activity (Rattus norvegicus [17]) | Activity (Rattus norvegicus [18]) | Activity (Mus musculus [19]) | Activity (Mus musculus [20]) | Activity (Rattus norvegicus [22]) | further results
NC(=O)N1c2ccccc2C=Cc2ccccc21 [CARBAMAZEPINE] |  |  |  |  |  |  |  |  |  |  |  |  |  |  |  |  |  |  |  |  | ED50 (Rattus norvegicus [1]): 50 mg/kg
CC(C)(C)CCOC(N)=O | Non-toxic | Non-toxic | Toxic | Non-toxic | inactive | Non-toxic | Active | Toxic | inactive | Non-toxic | Non-toxic | Toxic | Non-toxic | Active | Toxic | Non-toxic | Toxic |  |  |  | 
CCCC(COC(N)=O)C(C)CC (racemic) | Non-toxic | Non-toxic |  | Toxic | inactive | Non-toxic |  | Non-toxic | inactive |  | Non-toxic | Non-toxic | Non-toxic | inactive |  | Toxic | Non-toxic | Non-toxic | Active | inactive | Activity (Rattus norvegicus [21]): Toxic; Activity (Rattus norvegicus [23]): Toxic; Activity (Rattus norvegicus [24]): inactive; Activity (Mus musculus [25]): Active; Activity (Rattus norvegicus [26]): Toxic; Activity (Rattus norvegicus [27]): Toxic; Activity (Rattus norvegicus [28]): inactive; Activity (Mus musculus [29]): inactive; Activity (Mus musculus [30]): Active; Activity (Mus musculus [31]): Non-toxic; Activity (Mus musculus [32]): inactive; Activity (Rattus norvegicus [33]): Non-toxic; Activity (Mus musculus [34]): Non-toxic; Activity (Rattus norvegicus [35]): inactive; Activity (Mus musculus [36]): inactive; Activity (Mus musculus [37]): inactive; Activity (Rattus norvegicus [38]): Toxic; Activity (Rattus norvegicus [39]): inactive; Activity (Mus musculus [40]): inactive
CCCCC(CC)COC(N)=O (racemic) | Toxic | Non-toxic | Non-toxic | Non-toxic | inactive | Toxic | Active | Toxic | inactive | Non-toxic | Toxic | Non-toxic | Non-toxic | inactive | Toxic | Non-toxic | Toxic | Non-toxic | Active | inactive | Activity (Rattus norvegicus [24]): inactive; Activity (Mus musculus [25]): Active; Activity (Rattus norvegicus [28]): inactive; Activity (Mus musculus [29]): inactive; Activity (Mus musculus [30]): Active; Activity (Mus musculus [31]): Non-toxic; Activity (Mus musculus [32]): inactive; Activity (Rattus norvegicus [33]): Non-toxic; Activity (Mus musculus [34]): Non-toxic; Activity (Rattus norvegicus [35]): inactive; Activity (Mus musculus [36]): inactive; Activity (Mus musculus [37]): inactive; Activity (Mus musculus [40]): inactive
